Experimental data from different studies.
Lines come from different studies, so protocols differ.
ABL1 E255K phosphorylated: Tyrosine-protein kinase ABL1, phosphorylated (ABL1, Homo sapiens, UniProt P00519, E255K)
ABL1 F317I non-phosphorylated: Tyrosine-protein kinase ABL1, non-phosphorylated (ABL1, Homo sapiens, UniProt P00519, F317I)
ABL1 F317L: Tyrosine-protein kinase ABL1 (ABL1, Homo sapiens, UniProt P00519, F317L)

Compound | target | observed | mode | method | tested at | endpoint | result
Cc1ccc(NC(=O)c2ccnc(C(F)(F)F)c2)cc1-c1cc(OCCO)nc(N2CCOCC2)c1 | Tyrosine-protein kinase ABL1 (ABL1, Homo sapiens, UniProt P00519, M351T) | binding |  |  | 1 µM | remaining binding | 100%
N#Cc1ccc(NC(=O)Nc2ccccc2)cc1 | ABL1 E255K phosphorylated | cell-free assay |  | competition with immobilised ligand | 25 µM | remaining binding | 92%
CO[C@@H]1[C@H](N(C)C(=O)c2ccccc2)C[C@H]2O[C@]1(C)n1c3ccccc3c3c4c(c5c6ccccc6n2c5c31)C(=O)NC4 | ABL1 F317I non-phosphorylated | enzyme activity | inhibitor |  | 1 µM | inhibition | 0%
COc1ccc2oc(-c3ccc4nc(N)oc4c3)c/c(=N\c3ccccc3NC(=O)CCN)c2c1 | Tyrosine-protein kinase ABL1 (ABL1, Homo sapiens, UniProt P00519, T315I) | cell-free assay |  |  | 1 µM | remaining signal | 103%
CC#CC(=O)N1CCC[C@H]1c1nc(-c2ccc(C(=O)Nc3ccccn3)cc2)c2c(N)nccn12 | ABL1 F317I non-phosphorylated | enzyme activity | inhibitor |  | 1 µM | inhibition | 25%
CN1CCN(C(=O)c2ccc(NC(=O)Nc3ccc(N(C)c4ccnc(Nc5ccc(CS(C)(=O)=O)cc5)n4)cc3)cc2)CC1 | ABL1 E255K phosphorylated | binding |  | competition with immobilised ligand | 1 µM | remaining binding | 38%
CCCCC(=O)Nc1ccc(-c2ccc3ncn(CCC)c(=O)c3c2)cn1 | Tyrosine-protein kinase ABL1, phosphorylated (ABL1, Homo sapiens, UniProt P00519, F317L) | binding |  | competition with immobilised ligand | 0.5 µM | remaining binding | 97%
C1=C/COCc2cc(ccc2OCCN2CCCC2)Nc2nccc(n2)-c2cccc(c2)COC/1 | ABL1 F317L | binding |  |  | 0.1 µM | remaining binding | 58%
COc1ccc2[nH]c3c4[nH]c5ccc(OC)cc5c4c4c(c3c2c1)C(=O)NC4=O | ABL1 F317L | binding |  |  | 1 µM | remaining binding | 84%
[2H]c1cc(C)c(NC(=O)c2cnc(Nc3cc(N4CCCCC4)nc(C)n3)s2)c(Cl)c1 | Tyrosine-protein kinase ABL1 (ABL1, Homo sapiens, UniProt P00519) | enzyme activity | inhibitor |  | 100 pM | inhibition | > 50%
C[C@H]1CC[C@H](n2c3cnccc3c3cnc(Nc4ccc5c(n4)CCN(C(=O)CO)C5)nc32)CC1 | Tyrosine-protein kinase ABL1, non-phosphorylated (ABL1, Homo sapiens, UniProt P00519) | binding |  | competition with immobilised ligand | 1 µM | remaining binding | 56%
C=CC(=O)N1CCC([C@@H]2CCNc3c(C(N)=O)c(-c4ccc(Oc5ccccc5)cc4)nn32)CC1 | Tyrosine-protein kinase ABL1, phosphorylated (ABL1, Homo sapiens, UniProt P00519, M351T) | enzyme activity | inhibitor |  | 1 µM | inhibition | 0%
